Calls of active or inactive are those of the source. The calls are words filed in the database; no cut-off is given here.

Series [1] has as its target Peroxisome proliferator-activated receptor delta (Homo sapiens) (UniProt Q03181). In words: Transactivation of human GAL4-fused PPARdelta ligand binding domain expressed in […] cells at 10 uM after 12 to 14 hrs by dual-glo luciferase reporter gene assay. The class given is cell-based. An outline of the steps: (§1)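 HEK293T cells in DMEM/10% FCS, Opti-MEM before Lipofectamine LTX transfection with pFR-Luc reporter, pRL-SV40 and pFA-CMV GAL4–LBD plasmid. 5 h later compound in 0.1% DMSO, Opti-MEM, overnight (12−14 h). Dual luciferase; firefly/renilla ×1000 = RLU, fold over DMSO control; triplicates, ≥3 independent repeats.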

For series [2], the target named is Retinoic acid receptor gamma (Homo sapiens) (UniProt P13631). In words: Transactivation of human GAL4-fused RARgamma ligand binding domain expressed in […] cells at 10 uM after 12 to 14 hrs by dual-glo luciferase reporter gene assay. Format: cell-based. In a few lines: as §1
Series [3] is described as follows: Half life in C57BL/6JRj mouse at 10 mg/kg, po measured up to 480 mins post dose by LC-MS analysis. Format: ADME, organism-based. To be noted: in vivo. In a few lines:
(§2)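 Male C57BL/6JRj mice (23−26 g), six dosed once orally at 10 mg/kg in water with 1% HPMC/Tween 80 (99:1), three vehicle. Tail-vein blood (20 μL) at 15, 30, 60, 120, 240 and 480 min, last by retro-orbital puncture. Blood spiked, acetonitrile precipitation with griseofulvin internal standard, LC−MS on phenyl-hexyl column. Noncompartmental PK analysis.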

Series [4] deals with Retinoic acid receptor beta (Homo sapiens) (UniProt P10826). In words: Transactivation of human GAL4-fused RARbeta ligand binding domain expressed in […] cells at 10 uM after 12 to 14 hrs by dual-glo luciferase reporter gene assay. The class given is cell-based. In a few lines:
as §1

Series [5] can be described thus: Tmax in C57BL/6JRj mouse at 10 mg/kg, po measured up to 480 mins post dose by LC-MS analysis. The conditions noted are these: in vivo. Format: ADME, organism-based. An outline of the steps:
as §2

The target of series [6] is T1, Bifunctional epoxide hydrolase 2 (Homo sapiens) (UniProt P34913).
T1 sequence (whole entry): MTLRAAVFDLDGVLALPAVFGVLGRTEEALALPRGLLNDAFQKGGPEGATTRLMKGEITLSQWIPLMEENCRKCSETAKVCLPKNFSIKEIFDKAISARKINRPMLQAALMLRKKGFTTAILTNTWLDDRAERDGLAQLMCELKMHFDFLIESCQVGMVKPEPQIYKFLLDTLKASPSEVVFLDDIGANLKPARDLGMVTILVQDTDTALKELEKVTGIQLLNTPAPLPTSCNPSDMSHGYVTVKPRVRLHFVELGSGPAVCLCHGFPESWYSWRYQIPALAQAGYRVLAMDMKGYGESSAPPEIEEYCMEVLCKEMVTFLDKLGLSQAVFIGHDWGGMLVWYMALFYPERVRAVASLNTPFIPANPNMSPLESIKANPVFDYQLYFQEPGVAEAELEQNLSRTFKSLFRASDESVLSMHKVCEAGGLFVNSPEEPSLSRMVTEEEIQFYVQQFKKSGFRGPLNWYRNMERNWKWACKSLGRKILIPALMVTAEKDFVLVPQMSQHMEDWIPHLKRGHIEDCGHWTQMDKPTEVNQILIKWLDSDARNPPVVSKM
The experiment in a line: Inhibition of sEH in human HepG2 cells assessed as NF-kappaB mRNA expression at 1 uM after 8 to 16 hrs by SYBR green based qRT-PCR analysis relative to DMSO control. Format: cell-based. An outline of the steps: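 HepG2 cells treated with compound or 0.1% DMSO vehicle; NF-κB mRNA quantified by SYBR Green qRT-PCR, comparative ΔΔCt with GAPDH reference; expressed as % of vehicle (100%).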

Chain of Retinoic acid receptor gamma (Homo sapiens) (P13631 whole entry, the tested form may be a part): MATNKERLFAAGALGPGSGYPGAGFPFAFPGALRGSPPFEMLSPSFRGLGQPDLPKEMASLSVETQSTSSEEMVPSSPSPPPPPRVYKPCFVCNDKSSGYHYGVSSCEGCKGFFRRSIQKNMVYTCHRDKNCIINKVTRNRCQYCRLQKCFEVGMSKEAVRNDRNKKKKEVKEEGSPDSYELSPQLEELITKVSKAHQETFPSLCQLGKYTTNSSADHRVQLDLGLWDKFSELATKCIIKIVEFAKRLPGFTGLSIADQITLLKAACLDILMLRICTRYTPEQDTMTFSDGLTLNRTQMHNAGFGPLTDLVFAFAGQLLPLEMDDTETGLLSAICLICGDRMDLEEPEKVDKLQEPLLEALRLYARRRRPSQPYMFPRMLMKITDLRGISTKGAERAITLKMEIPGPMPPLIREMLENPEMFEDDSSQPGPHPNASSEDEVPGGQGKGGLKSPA
Chain of Retinoic acid receptor beta (Homo sapiens) (P10826 whole entry, the tested form may be a part): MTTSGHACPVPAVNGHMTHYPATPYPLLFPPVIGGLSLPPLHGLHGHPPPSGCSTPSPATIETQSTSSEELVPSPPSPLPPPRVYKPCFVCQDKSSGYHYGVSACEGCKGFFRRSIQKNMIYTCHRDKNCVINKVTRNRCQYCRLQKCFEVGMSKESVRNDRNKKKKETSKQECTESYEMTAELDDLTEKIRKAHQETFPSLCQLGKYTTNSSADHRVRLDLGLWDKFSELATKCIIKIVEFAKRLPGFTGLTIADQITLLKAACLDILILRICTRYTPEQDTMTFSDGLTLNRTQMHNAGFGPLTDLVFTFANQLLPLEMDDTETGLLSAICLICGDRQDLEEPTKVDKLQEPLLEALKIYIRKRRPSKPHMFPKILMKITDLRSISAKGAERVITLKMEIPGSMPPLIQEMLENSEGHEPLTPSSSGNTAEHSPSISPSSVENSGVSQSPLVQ
Chain of Peroxisome proliferator-activated receptor delta (Homo sapiens) (Q03181 whole entry, the tested form may be a part): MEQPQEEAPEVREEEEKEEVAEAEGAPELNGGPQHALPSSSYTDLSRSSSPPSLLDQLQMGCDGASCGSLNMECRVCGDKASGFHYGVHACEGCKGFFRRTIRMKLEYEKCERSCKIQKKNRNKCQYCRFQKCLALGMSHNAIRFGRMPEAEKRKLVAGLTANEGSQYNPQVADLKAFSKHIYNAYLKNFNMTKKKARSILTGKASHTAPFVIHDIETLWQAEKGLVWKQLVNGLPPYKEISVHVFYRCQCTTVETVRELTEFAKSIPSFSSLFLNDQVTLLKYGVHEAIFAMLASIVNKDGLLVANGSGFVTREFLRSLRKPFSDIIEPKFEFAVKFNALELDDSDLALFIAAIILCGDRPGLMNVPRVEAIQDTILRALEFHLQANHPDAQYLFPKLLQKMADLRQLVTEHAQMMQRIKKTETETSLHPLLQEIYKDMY

On to `CC(C)(C)c1ccc(C(=O)NCc2ccc(NS(C)(=O)=O)cc2Cl)cc1`, for which the outcome in series [1], in series [2] and in series [4] was inactive. In series [3], this molecule had a half-life of 42 min. Moreover, the Tmax in series [5] stood at 30 min. The inhibition in series [6] stood at 17.6%.
